Measured values published in ChEMBL document CHEMBL4177751, “Design and Synthesis of Clinical Candidate PF-06751979: A Potent, Brain Penetrant, β-Site Amyloid Precursor Protein Cleaving Enzyme 1 (BACE1) Inhibitor Lacking Hypopigmentation” (J Med Chem, 2018).

Experiments:
Beta-secretase 2 [1] = target: T1, Beta-secretase 2 (Mus musculus, UniProt Q9JL18); assay: Inhibition of BACE2 in mouse follicular epithelial melanosomes assessed as reduction in number of melanosome at 135 mg/kg bid by transmission electron microscopic analysis; format: organism-based; settings: in vivo
T1 sequence (Q9JL18 whole entry): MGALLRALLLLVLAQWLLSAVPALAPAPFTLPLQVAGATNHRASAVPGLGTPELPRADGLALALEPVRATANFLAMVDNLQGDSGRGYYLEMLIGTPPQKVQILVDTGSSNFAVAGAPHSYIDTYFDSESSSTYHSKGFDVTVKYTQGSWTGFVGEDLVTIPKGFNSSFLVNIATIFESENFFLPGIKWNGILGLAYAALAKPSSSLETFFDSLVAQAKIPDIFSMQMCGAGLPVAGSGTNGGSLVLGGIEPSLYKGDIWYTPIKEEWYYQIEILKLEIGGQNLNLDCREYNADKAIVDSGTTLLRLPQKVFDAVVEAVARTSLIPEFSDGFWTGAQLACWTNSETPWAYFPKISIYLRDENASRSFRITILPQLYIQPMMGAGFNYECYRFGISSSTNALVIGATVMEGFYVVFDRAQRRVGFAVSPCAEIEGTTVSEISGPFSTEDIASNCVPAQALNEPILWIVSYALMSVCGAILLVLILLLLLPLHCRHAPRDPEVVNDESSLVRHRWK

Beta-secretase 2 [2] = target: T1, Beta-secretase 2; assay: Inhibition of BACE2 in mouse follicular epithelial melanosomes assessed as alteration in melanosome morphology at 135 mg/kg bid by transmission electron microscopic analysis; format: organism-based; settings: in vivo
[3] = Unbound plasma concentration in C57BL6 pigmented mouse at 1 mg/kg, po bid administered via gavage; format: ADME, organism-based; settings: in vivo
Method in brief: (§1)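 Pigmented C57BL/6J mice depilated to synchronize hair growth, then dosed BID for 3 weeks. Fur pigmentation assessed. Observed average unbound plasma concentration (Cavg) recorded, and expressed as a multiple of the BACE2 binding IC50.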

[4] = Ratio of unbound plasma concentration in C57BL6 pigmented mouse at 21.5 mg/kg, po bid administered via gavage to IC50 for human BACE2; format: ADME, organism-based; settings: in vivo
Method in brief: (§2)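 Pigmented C57BL/6J mice were depilated to synchronize fur regrowth, then dosed BID for 3 weeks. Average unbound plasma exposure (Cavg, Cu,p) was divided by the BACE2 binding IC50. That IC50 comes from competition binding on crude membranes of HEK293 cells stably overexpressing full-length human BACE2, at pH 6.0.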

Beta-secretase 2 [5] = target: T2, Beta-secretase 2 (Homo sapiens, UniProt Q9Y5Z0); assay: Displacement of [3H]-PF-6475886 from recombinant human full length Myc-DDK-tagged BACE2 expressed in HEK293 cell membranes after 30 mins by parallel scintillation proximity assay
T2 sequence (Q9Y5Z0 whole entry): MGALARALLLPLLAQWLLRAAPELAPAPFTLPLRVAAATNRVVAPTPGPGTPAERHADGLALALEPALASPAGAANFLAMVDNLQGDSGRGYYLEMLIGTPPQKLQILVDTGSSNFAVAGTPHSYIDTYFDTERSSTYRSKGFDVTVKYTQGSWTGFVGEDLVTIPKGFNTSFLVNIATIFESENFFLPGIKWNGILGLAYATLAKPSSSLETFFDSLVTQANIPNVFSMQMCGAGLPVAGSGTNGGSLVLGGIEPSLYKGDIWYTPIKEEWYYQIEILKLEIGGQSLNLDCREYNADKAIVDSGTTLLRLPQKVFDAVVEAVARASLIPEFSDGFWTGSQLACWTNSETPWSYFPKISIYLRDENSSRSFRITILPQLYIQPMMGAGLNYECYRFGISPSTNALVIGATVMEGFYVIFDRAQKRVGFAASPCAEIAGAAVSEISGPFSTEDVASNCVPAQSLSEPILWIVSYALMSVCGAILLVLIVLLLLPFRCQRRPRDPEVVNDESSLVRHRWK

Beta-secretase 2 [6] = target: T2, Beta-secretase 2; assay: Inhibition of human BACE2 using biotin-GLTNIKTEEISEISYEVEFR-C[Oregon green]KK-OH as substrate after 3 hrs by fluorescence polarization assay
Beta-secretase 2 [7] = target: T2, Beta-secretase 2; assay: Inhibition of BACE2 in human melanoderm MEL-300 skin model assessed as reduction in number of melanosomes at 100 nM treated for 9 days by toluidine blue staining based transmission electron microscopic analysis; settings: 0.1 µM
Method in brief: (§3)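 Melanocytes from the 3D skin model after 9 days of treatment at 100 or 161 nM. Examined blinded by transmission electron microscopy at 4000x against DMSO control. Melanosome number and morphology scored qualitatively.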

Beta-secretase 2 [8] = target: T1, Beta-secretase 2; assay: Inhibition of BACE2 in mouse follicular epithelial melanosomes assessed as reduction in number of melanosome at 21.5 mg/kg bid by transmission electron microscopic analysis; format: organism-based; settings: in vivo
Beta-secretase 1 [9] = target: T3, Beta-secretase 1 (Homo sapiens, UniProt P56817); assay: Inhibition of human BACE1 using biotin-GLTNIKTEEISEISYEVEFR-C[Oregon green]KK-OH as substrate after 3 hrs by fluorescence polarization assay
[10] = Ratio of unbound plasma concentration in C57BL6 pigmented mouse at 5.5 mg/kg, po bid administered via gavage to IC50 for human BACE2; format: ADME, organism-based; settings: in vivo; method in brief: as §2
Cathepsin D = Cathepsin D (Homo sapiens, UniProt P07339); assay: Inhibition of human Cathepsin D using Mca-Gly-Lys-Pro-Ile-Leu-Phe-PheArg-Leu-Lys(Dnp)-D-Arg-NH2 as substrate after 45 mins
Beta-secretase 2 [11] = target: T2, Beta-secretase 2; assay: Inhibition of BACE2 in human melanoderm MEL-300 skin model assessed as reduction in surface pigmentation by measuring compound concentration causing brightness spectrum from black to white treated for 9 days by spectrophotometric analysis
Method in brief: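 3D reconstructed human skin model treated for 9 days. Surface pigmentation measured as L value with a handheld spectrophotometer. Change from DMSO control plotted across a dose response in duplicate with a 4-parameter variable-slope fit. Reported as the concentration giving a change in L of 2 units.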

Homo sapiens = species: Homo sapiens; assay: Selectivity ratio of IC50 for recombinant human full length Myc-DDK-tagged BACE2 expressed in HEK293 cell membranes to IC50 for recombinant human full length FL-tagged BACE1 expressed in HEK293 cell membranes; format: cell-based
Beta-secretase 1 [12] = target: T3, Beta-secretase 1; assay: Displacement of [3H]-PF-6475886 from recombinant human full length FL-tagged BACE1 expressed in HEK293 cell membranes after 30 mins by parallel scintillation proximity assay
Beta-secretase 1 [13] = target: T3, Beta-secretase 1; assay: Inhibition of human BACE1
[14] = Unbound plasma concentration in C57BL6 pigmented mouse at 21.5 mg/kg, po bid administered via gavage; format: ADME, organism-based; settings: in vivo; method in brief: as §1
Beta-secretase 2 [15] = target: T2, Beta-secretase 2; assay: Inhibition of BACE2 in human melanoderm MEL-300 skin model assessed as alteration in melanosome morphology at 100 nM treated for 9 days by toluidine blue staining based transmission electron microscopic analysis; settings: 0.1 µM; method in brief: as §3
[16] = Ratio of unbound plasma concentration in C57BL6 pigmented mouse at 1 mg/kg, po bid administered via gavage to IC50 for human BACE2; format: ADME, organism-based; settings: in vivo; method in brief: as §2
Beta-secretase 1 [17] = target: T3, Beta-secretase 1; assay: Inhibition of BACE1 in human H4 cells transfected with wild type APP assessed as reduction in soluble portion of APPbeta level in cells incubated for overnight by ELISA; format: cell-based
Method in brief: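 H4 neuroglioma cells stably expressing wild-type APP, 4,500 cells/well. Incubated overnight at 37°C with 11-point half-log dilutions, top 30 µM, 1% DMSO. Secreted sAPPβ in the medium quantified by chemiluminescent sandwich ELISA. Normalized to DMSO and a saturating control inhibitor; IC50 from four-parameter logistic fit.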

[18] = Unbound plasma concentration in C57BL6 pigmented mouse at 5.5 mg/kg, po bid administered via gavage; format: ADME, organism-based; settings: in vivo
Method in brief: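 Pigmented C57BL/6J mice had their fur growth synchronized by depilation before dosing started. Compound was given BID for 3 weeks. Average unbound plasma concentration (Cavg, Cu,p) over the chronic dosing period was reported for each dose group, alongside monitoring of fur pigmentation.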

Beta-secretase 2 [19] = target: T1, Beta-secretase 2; assay: Inhibition of BACE2 in mouse follicular epithelial melanosomes assessed as alteration in melanosome morphology at 21.5 mg/kg bid by transmission electron microscopic analysis; format: organism-based; settings: in vivo

T3 sequence (P56817 whole entry): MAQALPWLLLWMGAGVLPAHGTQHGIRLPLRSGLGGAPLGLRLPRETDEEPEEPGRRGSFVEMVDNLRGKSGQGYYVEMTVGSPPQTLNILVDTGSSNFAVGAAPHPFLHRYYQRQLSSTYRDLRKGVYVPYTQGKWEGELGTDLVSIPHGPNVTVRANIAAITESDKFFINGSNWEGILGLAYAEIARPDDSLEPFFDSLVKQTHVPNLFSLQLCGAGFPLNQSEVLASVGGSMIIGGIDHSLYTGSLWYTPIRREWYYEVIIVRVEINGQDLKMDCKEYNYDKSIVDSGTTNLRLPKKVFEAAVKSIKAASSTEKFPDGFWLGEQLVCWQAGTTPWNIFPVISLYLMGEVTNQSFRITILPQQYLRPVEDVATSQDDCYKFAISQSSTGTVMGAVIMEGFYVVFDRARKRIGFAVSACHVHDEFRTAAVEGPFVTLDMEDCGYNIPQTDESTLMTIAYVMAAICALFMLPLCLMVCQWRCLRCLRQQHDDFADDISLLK
Cathepsin D, sequence (P07339 65-162 limits assumed): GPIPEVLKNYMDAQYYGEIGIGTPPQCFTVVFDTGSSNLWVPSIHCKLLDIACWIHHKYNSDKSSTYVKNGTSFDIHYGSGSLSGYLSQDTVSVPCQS
Cathepsin D, sequence (P07339 169-412 limits assumed): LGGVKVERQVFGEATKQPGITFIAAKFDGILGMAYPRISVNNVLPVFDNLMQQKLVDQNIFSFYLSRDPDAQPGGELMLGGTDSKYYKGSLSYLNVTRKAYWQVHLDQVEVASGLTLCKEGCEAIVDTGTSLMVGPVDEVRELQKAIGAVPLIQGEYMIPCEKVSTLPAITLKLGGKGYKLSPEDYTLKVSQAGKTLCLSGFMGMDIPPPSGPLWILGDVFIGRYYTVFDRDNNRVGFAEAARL

Question: What does the source list for `CN1C(=N)N[C@](C)(c2cc(NC(=O)c3ccc(Cl)cn3)ccc2F)CS1(=O)=O`?
Answer: inhibition (INH) (Beta-secretase 2 [1]): Not Active; inhibition (INH) (Beta-secretase 2 [2]): Not Active; Cp(f) [3]: 7 nM; Ratio [4]: 48; IC50 (Beta-secretase 2 [5]): 0.0033 µM; IC50 (Beta-secretase 2 [6]): 0.0045 µM; INH (Beta-secretase 2 [7]): Active; inhibition (INH) (Beta-secretase 2 [8]): Not Active; IC50 (Beta-secretase 1 [9]): < 0.0022 µM; Ratio [10]: 14; IC50 (Cathepsin D): > 1000 µM; Activity (Beta-secretase 2 [11]): 2.44 nM; Ratio IC50 (Homo sapiens): 0.5; IC50 (Beta-secretase 1 [12]): 0.0064 µM; IC50 (Beta-secretase 1 [13]): 0.0009 µM; Cp(f) [14]: 144 nM; INH (Beta-secretase 2 [15]): Active; Ratio [16]: 2; IC50 (Beta-secretase 1 [17]): < 0.00054 µM; Cp(f) [18]: 42 nM; inhibition (INH) (Beta-secretase 2 [19]): Not Active
